# Test results as given in publication PMC5955836 (ACS chemical neuroscience, 2018).
# Entries after “also recorded” stand apart in the source; their conditions may differ. Read-outs that look alike come from different tables or passages of the source. Non-standard residues stand in square brackets, D forms with d.
# Columns and labels:
# mMC5R [1] = biological target: T1, mMC5R (Mus musculus, UniProt P41149); assay type: cell-based; details: for mMC5R inverse agonist potency compared within series: fold less potent than KAF2039-9, the most potent inverse agonist; for mMC5R maximal decrease in basal activity at the plateau: sigmoidal dose-response, relative to basal
# T1 sequence (P41149 whole entry): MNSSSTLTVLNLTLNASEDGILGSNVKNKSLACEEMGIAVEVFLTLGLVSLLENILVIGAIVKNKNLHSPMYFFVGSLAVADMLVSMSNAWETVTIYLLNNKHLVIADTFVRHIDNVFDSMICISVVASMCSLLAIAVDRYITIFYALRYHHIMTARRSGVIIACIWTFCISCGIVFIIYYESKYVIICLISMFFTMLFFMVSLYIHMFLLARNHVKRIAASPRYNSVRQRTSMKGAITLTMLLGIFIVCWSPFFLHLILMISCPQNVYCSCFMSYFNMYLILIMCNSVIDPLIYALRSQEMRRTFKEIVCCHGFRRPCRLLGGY
# Male Wildtype (WT) mice = experiment: Mouse feeding study, intrathecal injection: cumulative food intake; assay type: in vivo
# In short: (§1)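 Eight male WT mice, 24 weeks old, singly housed, ad libitum chow, reversed 12 h light/dark (lights off 12:00pm), 23–25°C. Crossover, non-fasting; single IT injection 2 h before lights out of 2 nmol/5 μL (20% solutol stock diluted in ddH2O) or matched vehicle; 7 days between treatments. Food and body weight at 2–72 h; two-factor repeated-measures ANOVA (drug × time).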
# [2] = Mouse feeding study, intrathecal injection: body weight; assay type: in vivo; details: male WT mice, 2 nmol, up to 72 hours post-injection
# In short: as §1
# mMC1R [3] = biological target: T2, mMC1R (Mus musculus, UniProt Q01727); details: for mMC1R percent activation at 100 μM: no sigmoidal dose-response, relative to NDP-MSH; for agonist activity at the MC1R: up to 100 μM
# T2 sequence (Q01727 whole entry): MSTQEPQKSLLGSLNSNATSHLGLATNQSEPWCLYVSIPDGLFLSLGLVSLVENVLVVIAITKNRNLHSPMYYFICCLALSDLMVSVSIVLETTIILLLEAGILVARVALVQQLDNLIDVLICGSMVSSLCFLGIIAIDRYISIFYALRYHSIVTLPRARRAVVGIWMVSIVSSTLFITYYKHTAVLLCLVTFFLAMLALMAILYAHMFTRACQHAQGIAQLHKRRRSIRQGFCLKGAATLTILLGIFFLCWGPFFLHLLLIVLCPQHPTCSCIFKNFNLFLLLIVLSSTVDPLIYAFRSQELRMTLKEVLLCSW
# [4] = biological target: mouse melanocortin-1 receptor (mouse) (UniProt Q01727)
# Sequence of mouse melanocortin-1 receptor (mouse) (Q01727 whole entry): as above
# mMC3R [5] = biological target: T3, mMC3R (Mus musculus, UniProt P33033); experiment: AlphaScreen cAMP antagonist assay; assay type: cell-based; details: for antagonist activity at the mMC3R: at the concentrations examined in this study
# T3 sequence (P33033 whole entry): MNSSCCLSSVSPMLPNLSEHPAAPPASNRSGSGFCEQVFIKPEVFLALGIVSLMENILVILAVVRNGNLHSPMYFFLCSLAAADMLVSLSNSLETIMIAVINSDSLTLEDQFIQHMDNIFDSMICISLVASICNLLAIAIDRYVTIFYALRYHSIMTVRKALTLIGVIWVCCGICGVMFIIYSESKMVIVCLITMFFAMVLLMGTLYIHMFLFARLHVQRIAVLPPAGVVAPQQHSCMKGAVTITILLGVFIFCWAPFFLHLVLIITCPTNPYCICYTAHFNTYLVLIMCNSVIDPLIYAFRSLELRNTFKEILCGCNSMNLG
# MC4R = details: unable to bind at up to this concentration; cited from earlier work
# MC3R = details: unable to bind at up to this concentration; cited from earlier work
# [6] = biological target: mouse melanocortin-4 receptor (mouse) (UniProt P56450)
# Sequence of mouse melanocortin-4 receptor (mouse) (P56450 whole entry): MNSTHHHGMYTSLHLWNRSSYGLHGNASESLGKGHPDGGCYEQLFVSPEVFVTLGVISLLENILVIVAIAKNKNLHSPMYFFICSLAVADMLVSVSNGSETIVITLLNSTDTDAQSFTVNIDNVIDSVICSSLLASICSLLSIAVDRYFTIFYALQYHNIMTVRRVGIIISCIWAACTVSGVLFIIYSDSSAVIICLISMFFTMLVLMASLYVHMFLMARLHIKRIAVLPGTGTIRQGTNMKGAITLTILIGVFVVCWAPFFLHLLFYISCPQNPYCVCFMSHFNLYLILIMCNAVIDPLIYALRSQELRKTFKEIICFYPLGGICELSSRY
# mMC5R [7] = biological target: T1, mMC5R; details: read-out: mMC5R Inverse Agonist EC50; previously published peptide; cited from earlier work
# mMC3R [8] = biological target: T3, mMC3R; details: previously published peptide, cited from earlier work
# mMC1R [9] = biological target: T2, mMC1R; details: read-out: mMC1R Agonist EC50; previously published peptide; cited from earlier work
# mMC4R [10] = biological target: T4, mMC4R (Mus musculus, UniProt P56450); details: cited from earlier work
# T4 sequence (P56450 whole entry): as above
# mMC4R [11] = biological target: T4, mMC4R; experiment: AlphaScreen cAMP antagonist assay; assay type: cell-based
# mMC4R [12] = biological target: T4, mMC4R; details: cited from earlier work; remark: listed apart in the source
# MC1R = details: read-out: MC1R agonist EC50; cited from earlier work
# mMC3R [13] = biological target: T3, mMC3R; details: highest concentrations of antagonist assayed; cited from earlier work
# [14] = Schild analysis with NDP-MSH, < 5.5 = no antagonist potency at up to 10,000 nM
compound,measurement,setting,value
"C[C@@H]1NC(=O)[C@H](CC(N)=O)NC(=O)[C@H](Cc2ccccc2)NC(=O)[C@H](Cc2ccccc2)NC(=O)[C@H](CCCNC(=N)N)NC(=O)[C@@H]2CCCN2C(=O)[C@H]2CCCN2C(=O)[C@H](Cc2ccc(O)cc2)NC1=O [Compound 9, c[Pro-Arg-Phe-Phe-Asn-Ala-Tyr-DPro]]",mMC5R percent decrease in receptor activity compared to basal at 100 μM,"mMC5R [1]; 100 μM, no plateau",−40% @ 100 μM
"CCCC[C@@H]1NC(=O)[C@H](C)NC(=O)[C@H](CC(N)=O)NC(=O)[C@H](Cc2ccccc2)NC(=O)[C@H](Cc2ccccc2)NC(=O)[C@H](CCCNC(=N)N)NC(=O)[C@@H]2CCCN2C(=O)[C@H]2CCCN2C1=O [Compound 7, c[Pro-Arg-Phe-Phe-Asn-Ala-Nle-DPro]]",mMC5R percent decrease in receptor activity compared to basal at 100 μM,"mMC5R [1]; 100 μM, no plateau",−35% @ 100 μM
same,mMC5R percent decrease in receptor activity compared to basal at 100 μM,mMC5R [1]; 100000.0,–35%
same,cumulative food intake vs vehicle,"Male Wildtype (WT) mice; 2 nmol IT single injection, 2 and 6 hours post-injection",ate significantly more food
same,food intake trend vs vehicle,"Male Wildtype (WT) mice; 2 nmol IT, up to 72 hours post-injection, listed as KAF2039-7",prolonged trend of increased food intake; also recorded: strong trend in increased food intake; also recorded: trend exhibited out until 72 hours post-injection
same,"main effect of drug on food intake, two-factor repeated measures ANOVA","Male Wildtype (WT) mice; 2 nmol, first 72 hours post-injection",main effect of drug
same,mouse body weight vs vehicle,[2],main effect of drug
same,mouse body weight vs vehicle,[2]; listed as KAF2039-7,treated animals weighing more than control animals
"C[C@@H]1NC(=O)[C@H](CC(N)=O)NC(=O)[C@H](Cc2ccccc2)NC(=O)[C@H](Cc2ccccc2)NC(=O)[C@H](CCCNC(=N)N)NC(=O)[C@@H]2CCCN2C(=O)[C@H]2CCCN2C(=O)[C@H](Cc2c[nH]c3ccccc23)NC1=O [Compound 8, c[Pro-Arg-Phe-Phe-Asn-Ala-Trp-DPro]]",mMC5R inverse agonist potency compared within series,mMC5R [1],equipotent to each other
same,mMC5R maximal decrease in basal activity at the plateau,mMC5R [1],−20%
same,mMC1R partial agonist maximal percent activated,mMC1R [3],50%
c[Pro-Arg-Phe-Phe-Asn-Ala-Trp-DPro] (peptide),"partial agonist: maximal percent activated, cAMP AlphaScreen, HEK293 cells",[4],50%
"C[C@@H]1NC(=O)[C@H](CC(N)=O)NC(=O)[C@H](Cc2ccccc2)NC(=O)[C@H](Cc2ccccc2)NC(=O)[C@H](CCCNC(=N)N)NC(=O)[C@@H]2CCCN2C(=O)[C@H]2CCCN2C(=O)CNC1=O [Compound 2, c[Pro-Arg-Phe-Phe-Asn-Ala-Gly-DPro]]",mMC5R percent decrease in receptor activity compared to basal at 100 μM,"mMC5R [1]; 100 μM, no plateau",−25% @ 100 μM
same,mMC1R percent activation at 100 μM,mMC1R [3],60% @ 100 μM
same,agonist activity at the MC1R,mMC1R [3],partially stimulate
same,antagonist activity at the mMC3R,mMC3R [5],not observed
"C[C@@H]1NC(=O)[C@H](CC(N)=O)NC(=O)[C@H](Cc2ccccc2)NC(=O)[C@H](Cc2ccccc2)NC(=O)[C@H](CCCNC(=N)N)NC(=O)[C@@H]2CCCN2C(=O)[C@H]2CCCN2C(=O)[C@H](CO)NC1=O [Compound 3, c[Pro-Arg-Phe-Phe-Asn-Ala-Ser-DPro]]",mMC5R percent decrease in receptor activity compared to basal at 100 μM,"mMC5R [1]; 100 μM, no plateau",−55% @ 100 μM
same,mMC5R percent decrease in receptor activity compared to basal at 100 μM,mMC5R [1]; 100000.0,−55%
same,mMC1R percent activation at 100 μM,mMC1R [3],35% @ 100 μM
same,agonist activity at the MC1R,mMC1R [3],partially stimulate
"C[C@@H]1NC(=O)[C@H](CC(N)=O)NC(=O)[C@H](Cc2ccccc2)NC(=O)[C@H](Cc2ccccc2)NC(=O)[C@H](CCCNC(=N)N)NC(=O)[C@@H]2CCCN2C(=O)[C@H]2CCCN2C(=O)[C@H](CC2CCCCC2)NC1=O [Compound 10, c[Pro-Arg-Phe-Phe-Asn-Ala-Cha-DPro]]",mMC5R inverse agonist potency compared within series,mMC5R [1],5 fold
same,mMC5R maximal decrease in basal activity at the plateau,mMC5R [1],−20%
"CC(C)C[C@@H]1NC(=O)[C@H](C)NC(=O)[C@H](CC(N)=O)NC(=O)[C@H](Cc2ccccc2)NC(=O)[C@H](Cc2ccccc2)NC(=O)[C@H](CCCNC(=N)N)NC(=O)[C@@H]2CCCN2C(=O)[C@H]2CCCN2C1=O [Compound 6, c[Pro-Arg-Phe-Phe-Asn-Ala-Leu-DPro]]",mMC5R percent decrease in receptor activity compared to basal at 100 μM,"mMC5R [1]; 100 μM, no plateau",−35% @ 100 μM
same,antagonist activity at the mMC3R,mMC3R [5],not observed
H-Ser-Arg-Phe-Phe-Asn-Ala-Phe-Ser-OH (H-SRFFNAFS-OH),binding to the MC4R,MC4R,> 20 µM
same,binding to the MC3R,MC3R,> 20 µM
"C[C@@H]1NC(=O)[C@H](CC(N)=O)NC(=O)[C@H](Cc2ccccc2)NC(=O)[C@H](Cc2ccccc2)NC(=O)[C@H](CCCNC(=N)N)NC(=O)[C@@H]2CCCN2C(=O)[C@H]2CCCN2C(=O)[C@H](CCCCN)NC1=O [Compound 4, c[Pro-Arg-Phe-Phe-Asn-Ala-Lys-DPro]]",mMC5R percent decrease in receptor activity compared to basal at 100 μM,"mMC5R [1]; 100 μM, no plateau",−40% @ 100 μM
same,mMC5R percent decrease in receptor activity compared to basal at 100 μM,mMC5R [1]; 100000.0,−40%
"C[C@@H]1NC(=O)[C@H](CC(N)=O)NC(=O)[C@H](Cc2ccccc2)NC(=O)[C@H](Cc2ccccc2)NC(=O)[C@H](CCCNC(=N)N)NC(=O)[C@@H]2CCCN2C(=O)[C@H]2CCCN2C(=O)[C@H](CCc2ccccc2)NC1=O [Compound 11, c[Pro-Arg-Phe-Phe-Asn-Ala-hPhe-DPro]]",mMC5R inverse agonist potency compared within series,mMC5R [1],equipotent to each other
same,mMC5R maximal decrease in basal activity at the plateau,mMC5R [1],−20%
same,mMC5R maximal decrease in basal activity at the plateau,mMC5R [1]; listed as KAF2039-13,20%
NDP-MSH (4-Norleucine-7-D-Phenylalanine): Ac-Ser-Tyr-Ser-Nle-Glu-His-DPhe-Arg-Trp-Gly-Lys-Pro-Val-NH2 (peptide),"agonist EC50, cAMP AlphaScreen, HEK293 cells stably expressing mMC4R",[6],0.35 nM
"hAGRP(87-132): Human agouti-related protein fragment 87-132, antagonist of MC3R and MC4R; previously published peptide",EC50,mMC5R [7],> 100000 nM
same,mMC3R Antagonist pA2,mMC3R [8],8.9±0.2
same,Ki,mMC3R [8]; read-out: mMC3R Antagonist Ki,1.3 nM
same,EC50,mMC1R [9],> 100000 nM
same,selectivity for the MC4R (vs MC3R),mMC4R [10],equipotent
same,mMC4R Antagonist pA2,mMC4R [10]; previously published peptide,9.4±1.0
same,Ki,"mMC4R [10]; read-out: mMC4R Antagonist Ki, previously published peptide",0.4 nM
c[Pro-Arg-Phe-Phe-Asn-Ala-Asp-DPro] (cyclo(PRFFNAD[dP]); SMILES C[C@@H]1NC(=O)[C@H](CC(N)=O)NC(=O)[C@H](Cc2ccccc2)NC(=O)[C@H](Cc2ccccc2)NC(=O)[C@H](CCCNC(=N)N)NC(=O)[C@@H]2CCCN2C(=O)[C@H]2CCCN2C(=O)[C@H](CC(=O)O)NC1=O) [Compound 5],mMC5R percent decrease in receptor activity compared to basal at 100 μM,"mMC5R [1]; 100 μM, no plateau",−25% @ 100 μM
same,mMC5R percent decrease in receptor activity compared to basal at 100 μM,"mMC5R [1]; 100 μM, no plateau, listed as Asp^7",-25%
same,mMC1R percent activation at 100 μM,mMC1R [3],40% @ 100 μM
same,agonist activity at the MC1R,mMC1R [3],partially stimulate
same,mMC3R Antagonist pA2,mMC3R [5]; [14],< 5.5
same,antagonist activity at the mMC3R,mMC3R [5],not observed
same,mMC4R Antagonist pA2,mMC4R [11]; [14],< 5.5
same,antagonist potency at the mMC4R,mMC4R [11]; at the concentrations used in this study,not measurable
H-Tyr-c[Cys-Arg-Phe-Phe-Asn-Ala-Phe-Cys]-Tyr-OH [AGRP[109-118]],antagonist pA2 at the mMC4R,mMC4R [12],6.8
same,EC50,MC1R,3000 nM
same,antagonist potency at the mMC3R,mMC3R [13],does not possess an antagonist potency at the mMC3R that is quantifiable
